Experimental data as given in ChEMBL document CHEMBL1142998, “Structure-activity relationship study of tricyclic necroptosis inhibitors” (J Med Chem, 2007).
Activity calls are given as the source filed them. No cut-off for these calls is given here.

Each compound was assayed on Jurkat (assay: Inhibition of TNF alpha-induced necroptosis in FADD-deficient variant human Jurkat T cells assessed as cell viability after 24 hrs).
Format: functional, cell-based
Summary of the method: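 FADD-deficient human Jurkat T cells at 500000 cells/mL exposed to 10 ng/mL human TNF-α plus compound at 11 concentrations (0.029–100 µM), each in duplicate, 24 h, 37 °C, 5% CO2; final DMSO 0.5%. ATP luminescence viability expressed relative to compound alone (TNF/compound signal ratio). EC50 from variable-slope sigmoid nonlinear regression; two independent experiments unless noted.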

Compared with `CC(=O)N1N=C2c3cc(O)ccc3CC[C@@H]2[C@@H]1c1ccc(O)cc1`, `COc1ccc2c(c1)C1=NN(C(C)=O)[C@@H](c3ccc(O)cc3)[C@H]1CC2` is lower in EC50: over 100 µM for the first, 5.9 µM for the second.

First: CC(=O)N1N=C2c3ccccc3CC[C@@H]2[C@@H]1c1ccc(F)cc1
Second: COc1ccc([C@H]2[C@H]3CCc4ccccc4C3=NN2C(C)=O)cc1
The EC50 of the first is 6.4-fold higher: 5.4 µM for the first, 0.84 µM for the second. The second is the more potent here.

First: COc1ccc([C@H]2[C@H]3CCc4ccc(OC)cc4C3=NN2C(N)=O)cc1
Second: COc1ccc([C@H]2[C@H]3CCc4ccc(OC)cc4C3=NN2C(=N)N)cc1
The EC50 of the first is lower: 4.3 µM for the first, over 100 µM for the second. The first is the more potent here.

Compared with `CC(=O)N1N=C2c3cc(C)ccc3OC[C@H]2[C@@H]1c1ccc(F)cc1`, `CC(=O)N1N=C2c3cc(C)ccc3OC[C@@H]2[C@@H]1c1ccc(F)cc1` is lower in EC50: over 100 µM for the first, 11.6 µM for the second.

`COc1ccc2c(c1)C1=NN(C(C)=O)[C@@H](c3ccc4c(c3)OCO4)[C@H]1CC2` and `COc1ccc2c(c1)C1=NN(C(C)=O)[C@@H](c3ccc4c(c3)OCCO4)[C@H]1CC2` are within 1.5-fold of each other in EC50: 2.6 µM for the first, 2.1 µM for the second.

`COc1ccc([C@H]2[C@H]3CCc4c(OC)cccc4C3=NN2C(C)=O)cc1` and `COc1ccc([C@H]2[C@H]3CCc4cccc(OC)c4C3=NN2C(C)=O)cc1` cannot be ordered by EC50: over 100 µM for the first, over 50 µM for the second.

First: COc1ccc2c(c1)C1=NN(C(C)=O)[C@@H](c3ccc(OCc4ccccc4)cc3)[C@H]1CC2
Second: COc1ccc([C@H]2[C@H]3CCc4ccc(OCc5ccccc5)cc4C3=NN2C(C)=O)cc1
The EC50 of the first is higher: over 100 µM for the first, 5 µM for the second. The second is the more potent here.

First: COCC(=O)N1N=C2c3cc(OC)ccc3CC[C@@H]2[C@@H]1c1ccc(OC)cc1
Second: CCC(=O)N1N=C2c3cc(OC)ccc3CC[C@@H]2[C@@H]1c1ccc(OC)cc1
The EC50 of the first is 2.9-fold higher: 0.44 µM for the first, 0.15 µM for the second. The second is the more potent here.

First: COc1ccc([C@H]2[C@H]3CCc4ccc([N+](=O)[O-])cc4C3=NN2C(C)=O)cc1
Second: COc1ccc([C@H]2[C@@H]3CCc4ccc([N+](=O)[O-])cc4C3=NN2C(C)=O)cc1
The EC50 of the first is lower: 3.5 µM for the first, over 100 µM for the second. The first is the more potent here.

First: COc1ccc([C@H]2[C@H]3CCc4ccc(OC)cc4C3=NN2C=O)cc1
Second: CCN1N=C2c3cc(OC)ccc3CC[C@@H]2[C@@H]1c1ccc(OC)cc1
The EC50 of the first is lower: 0.92 µM for the first, over 100 µM for the second.

First: COc1ccc2c(c1)C1=NN(C(C)=O)[C@@H](c3ccc([N+](=O)[O-])cc3)[C@H]1CC2
Second: COc1ccc2c(c1)C1=NN(C(C)=O)[C@@H](c3ccc(F)cc3)[C@H]1CC2
The EC50 of the first is 1.9-fold higher: 1.8 µM for the first, 0.96 µM for the second.

`COc1ccc([C@H]2[C@H]3CCc4ccc(OC)cc4C3=NN2C(N)=S)cc1` and `CNC(=S)N1N=C2c3cc(OC)ccc3CC[C@@H]2[C@@H]1c1ccc(OC)cc1` are within 1.5-fold of each other in EC50: 8.8 µM for the first, 7.9 µM for the second.

Compared with `COc1ccc2c(c1)C1=NN(C(C)=O)[C@@H](c3ccc(SC)cc3)[C@H]1CC2`, `COc1ccc2c(c1)C1=NN(C(C)=O)[C@@H](c3ccc(F)cc3)[C@@H]1CC2` is 3.4-fold higher in EC50: 1.1 µM for the first, 3.7 µM for the second.

First: CN1C(=O)N[C@H](Cc2c[nH]c3c(Cl)cccc23)C1=O (racemic)
Second: COc1ccc2c(c1)C1=NN(C(C)=O)[C@@H](c3cccc(F)c3)[C@H]1CC2
The EC50 of the first is 3.2-fold lower: 0.21 µM for the first, 0.68 µM for the second. The first is the more potent here.

First: COc1ccc([C@H]2[C@H]3C[C@H](N)c4ccc(OC)cc4C3=NN2C(C)=O)cc1
Second: COc1ccc([C@H]2[C@H]3C[C@H](N(C)C)c4ccc(OC)cc4C3=NN2C(C)=O)cc1
The EC50 of the first is 4.2-fold lower: 1.2 µM for the first, 5.1 µM for the second. The first is the more potent here.

First: COc1ccc([C@H]2[C@H]3CCc4ccc(OCCN5CCOCC5)cc4C3=NN2C(C)=O)cc1
Second: COc1ccc([C@H]2[C@H]3CCc4ccc(F)cc4C3=NN2C(C)=O)cc1
The EC50 of the first is higher: over 50 µM for the first, 0.28 µM for the second. The second is the more potent here.

Compared with `COc1ccc2c(c1)C1=NN(C(C)=O)[C@@H](c3ccc(F)cc3)[C@H]1CO2`, `COc1ccc2c(c1)CC[C@@H]1C2=NN(C(C)=O)[C@H]1c1ccc(F)cc1` is higher in EC50: 4.8 µM for the first, over 100 µM for the second. The first is the more potent here.

`COc1ccc([C@H]2[C@H]3CCc4ccc(OC)cc4C3=NN2C(=O)COC(C)=O)cc1` and `COc1ccc([C@H]2[C@@H]3CCc4ccc(F)cc4C3=NN2C(C)=O)cc1` are within 1.5-fold of each other in EC50: 3.1 µM for the first, 2.7 µM for the second.

`COc1ccc2c(c1)CC[C@H]1C2=NN(C(C)=O)[C@H]1c1ccc(F)cc1` and `COc1cc2c(cc1OC)C1=NN(C(C)=O)[C@@H](c3ccc(F)cc3)[C@H]1CC2` cannot be ordered by EC50: over 100 µM for the first, over 100 µM for the second.

With `COc1ccc2c(c1)C1=NN(C(C)=O)[C@@H](c3ccccc3OC)[C@H]1CC2` the EC50 was over 100 µM.

The compounds below were run on L929 (assay: Inhibition of TNF alpha-induced necroptosis in mouse L929 cells assessed as cell viability at 30 uM after 24 hrs).
Format: functional, cell-based
Summary of the method: (§1)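 L929 cells, 100000 cells/mL, challenged with 10 ng/mL human TNF-α or 100 µM zVAD.fmk alongside compound at 30 µM or DMSO, 24 h, 37 °C, 5% CO2; final DMSO 0.5%, duplicates. Viability by luminescent ATP assay, corrected for nonspecific compound toxicity; mean % viability ± SD from two independent experiments.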

`COc1ccc([C@H]2[C@H]3CCc4ccc(OC)cc4C3=NN2C(C)=O)cc1` was tested, and the Activity was “Active”.
`CN1C(=O)N[C@H](Cc2c[nH]c3c(Cl)cccc23)C1=O` (racemic) was tested, and the Activity was “Active”.

The compounds below were run on L929 (assay: Inhibition of zVAD.fmk-induced necroptosis in mouse L929 cells assessed as cell viability at 30 uM after 24 hrs).
Format: functional, cell-based
Summary of the method: as §1

With `COc1ccc([C@H]2[C@H]3CCc4ccc(OC)cc4C3=NN2C(C)=O)cc1` the Activity was “inactive”.
In the case of `CN1C(=O)N[C@H](Cc2c[nH]c3c(Cl)cccc23)C1=O` (racemic), the Activity is reported as “Active”.
